TCR CD3 inh = inhibitors of human TCR-CD3 interaction, primary screen, biochemical, fluorescence, TAMRA-labeled TCR probe | AID 651800, 2012 | 0.37% of 360,000 active | inhibition, % at 9.4 µM; in the data active = inhibition above about 19%;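 also: recombinant mutant TCR 2C K166C tagged with TAMRA read by polarization; 0% = receptor in buffer alone and 100% = receptor with positive control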
HTRA1 inh = HTRA1 serine protease inhibitors, primary screen, biochemical, fluorescence polarization, HTS. Q92743. recombinant HTRA1, FP-rhodamine activity-based probe. inhibition, % at 5.96 µM. 0.5% of 340,000 active. AID 504803, 2011; in the data active = inhibition above about 36%;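 also: 0% = enzyme with DMSO and 100% = wells lacking enzyme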
SIAE inh = human SIAE inhibitors, primary screen, biochemical, fluorescence polarization, FP-Rh probe, 1536-well HTS; Sialate O-acetylesterase (Homo sapiens), Q9HAT2; SIAE FP-Rh probe binding; inhibition, % at 9.66 µM; 0.69% of 370,000 active;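 active = inhibition above a cutoff: mean of compounds within the control limits plus 3 SD of those, cut at about 17% in these data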;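 also: 0% = plate median of compound wells and 100% = probe without SIAE protein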
pPAFAH inh = pPAFAH enzyme inhibitors, primary screen, biochemical, fluorescence polarization, human; 1.5% of 330,000 active; Platelet-activating factor acetylhydrolase (Homo sapiens), Q13093; recombinant pPAFAH, FP-rhodamine probe fluorescence polarization; inhibition, % at 3.39 µM;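 active = inhibition above the mean inhibition across the screen plus 3 SD, cut at about 25% in these data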;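 also: inhibitors block binding of the rhodamine activity-based probe so polarization drops; 0% = enzyme with DMSO and 100% = wells lacking pPAFAH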
ABHD4 inh = ABHD4 inhibitors, primary screen, biochemical, fluorescence polarization, mouse; 0.54% of 370,000 active; inhibition, % at 8.92 µM; purified mABHD4, FP-Rh probe fluorescence polarization; (Lyso)-N-acylphosphatidylethanolamine lipase (Mus musculus), Q8VD66;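 active = inhibition exceeding the mean over every tested compound plus 3 SD, cut at about 30% in these data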;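 also: 0% = plate median of compound wells and 100% = S159A mutant with DMSO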
Target sequence (Q8VD66 whole entry, looked up): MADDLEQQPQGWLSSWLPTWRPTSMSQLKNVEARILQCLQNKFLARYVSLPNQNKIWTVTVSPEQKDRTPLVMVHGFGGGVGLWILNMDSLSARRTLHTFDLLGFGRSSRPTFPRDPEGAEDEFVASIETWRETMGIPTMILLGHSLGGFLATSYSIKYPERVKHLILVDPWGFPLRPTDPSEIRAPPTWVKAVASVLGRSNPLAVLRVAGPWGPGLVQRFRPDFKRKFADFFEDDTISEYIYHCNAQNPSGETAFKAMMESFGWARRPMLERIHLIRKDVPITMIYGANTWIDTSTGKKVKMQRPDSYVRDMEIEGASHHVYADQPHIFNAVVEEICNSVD
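Material: mouse ABHD4 enzyme, wild type; Benchmarks: S159A mutant high control, sample median low control; Buffer or medium: HEPES pH 7.0, NaCl, Pluronic buffer; Signal: fluorescence polarization; Read-out: percent inhibition of probe binding, normalized to plate controls; Timing: pre-incubation 45 min, probe exposure 60 min, at 25 °C; Dosing: 8.92 µM, single dose.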
pPAFAH FP conf = pPAFAH (PLA2G7) enzyme inhibitors, confirmation, biochemical, fluorescence polarization, human | recombinant pPAFAH, FP-Rh probe fluorescence polarization | AID 463230, 2010 | inhibition, % at 3.39 µM | 72% of 2,300 active | shares compounds with pPAFAH inh;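 active = mean inhibition of the triplicate above the hit cutoff set for the earlier primary screen, cut at about 25% in these data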;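 also: 0% = enzyme with DMSO and 100% = wells lacking pPAFAH enzyme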
The depositor's hits bear a star; / = no result shown. An excerpt weighted towards active compounds, which were near 2.3% of everything screened.

SMILES	TCR CD3 inh	HTRA1 inh	SIAE inh	pPAFAH inh	ABHD4 inh	others
C/C(=N/NC(=S)Nc1cccc(C)c1)c1cccc([N+](=O)[O-])c1	1	-12	15	8	3
COCCN1C(=O)CCC1(C)c1nnnn1-c1ccc2ccccc2c1 (stereo not drawn)	-3	/	-7	/	5
CC1(C)CC(=O)C2=C(C1)c1c(ccc3ccccc13)NC2c1cc([N+](=O)[O-])cc([N+](=O)[O-])c1O (stereo not drawn)	-7	-15	-1	41*	25	pPAFAH FP conf=79*
CCCC1=NN2C(=N)/C(=C\c3ccc(SCc4ccco4)o3)C(=O)N=C2S1	/	-68	/	60*	/	pPAFAH FP conf=61*
O=C(CSc1nnc(COc2ccc(Cl)cc2)n1Cc1ccco1)Nc1cccc2ccccc12	/	/	-16	/	-21
Cc1cc(C)c(S(=O)(=O)/N=C2\C=CC(=O)C(Cl)=C2)c(C)c1	/	19	/	65*	/	pPAFAH FP conf=57*
O=C(N/N=C/c1c[nH]c2ccccc12)c1ccccc1Cl	8	4	9	/	2
O=S1(=O)c2ccc(N3CC[C@@H](O)C3)cc2O[C@@H]2CCN1C2	/	/	0	/	1
CCOc1ccc(-n2c(C)cc(/C=N/Nc3nc(C)cc(=O)[nH]3)c2C)cc1	-6	15	2	43*	5	pPAFAH FP conf=85*
C=CCn1c(SCC(=O)c2ccc(O)c(O)c2)nnc1-c1cccnc1	18	16	8	50*	18	pPAFAH FP conf=19
COc1ccc(NS(=O)(=O)c2cccc(C(=O)N3CCC3)c2)cc1	1	0	2	17	4
Cn1nc(C(C)(C)C)cc1C(=O)N1CCCCC1c1cc(C(=O)NCc2ccc(F)cc2)no1 (stereo not drawn)	1	/	3	/	-3
O=[N+]([O-])c1cccc(-c2ccc(/C=N/NC(=S)Nc3ccccc3)o2)c1	5	-3	8	12	11
Cc1nc2ccc(F)cc2cc1C(=O)Nc1ccc(Cl)c(Cl)c1	8	-6	-17	42*	-2	pPAFAH FP conf=2
CC(C)c1ccc(NC(=O)CSc2nnc(-c3ccco3)n2C)cc1	/	/	0	/	0
CN(C(=S)Nc1ccccc1)c1ccccc1	5	-1	2	2	8
Cc1nc(-c2ccc(O)c(O)c2)cs1	6	13	3	35*	15	pPAFAH FP conf=6
O=C(O)CCCNc1cc(N2CCC3(CC2)OCCO3)c2noc3c2c1C(=O)c1ccccc1-3	/	/	/	76*	/
O=C(Nc1nc2ccsc2c(=O)s1)C1CCC1	-1	/	-7	36*	-4	pPAFAH FP conf=1
O=c1oc2c(CN3CCCCC3)c(O)ccc2c2c1CCCC2	3	6	1	38*	8	pPAFAH FP conf=5
CC(C)C(C)NC(=O)COC(=O)C1CCN(S(=O)(=O)c2ccc3c(c2)OCCO3)CC1 (stereo not drawn)	0	3	0	38*	-6	pPAFAH FP conf=11
O=C(O)c1cccc(N2C(=O)c3cc([N+](=O)[O-])cc4cc([N+](=O)[O-])cc(c34)C2=O)c1	2	22	7	45*	26	pPAFAH FP conf=21
Cc1ccc(-c2nn(-c3ccccc3)cc2C2CC(c3cccs3)=NN2C(=O)CCCC(=O)O)cc1 (stereo not drawn)	-3	-10	-11	40*	6	pPAFAH FP conf=5
O=C(O)CCCNC(=O)c1cncc(O)c1	4	7	-6	3	1
CCCCNC(=O)Nc1ccccc1C(=O)NCCC	-1	3	3	-3	-1
SMILES	TCR CD3 inh	HTRA1 inh	SIAE inh	pPAFAH inh	ABHD4 inh	others
CN(C)CC(=O)N[C@@H]1C[C@@H]2O[C@@H](CO)CC[C@@H]2O[C@@H]1CCc1ccc(C#Cc2ccccc2)cc1	/	/	1	/	-1
O=C(Nc1cccc(Cl)c1)Nc1nnc(-c2ccncc2)s1	8	-39	-11	42*	-29	pPAFAH FP conf=35*
O=C(COC(=O)C12CC3CC(CC(C3)C1)C2)Nc1ncc(Cl)cc1Cl	9	5	-1	21	8
c1ccc(Cn2c(Cn3c(-c4cnccn4)nc4ccccc43)nc3ccccc32)cc1	-10	/	-5	/	-8
COc1ccc(N(CC(=O)Nc2cc(C)ccc2OC)S(=O)(=O)c2c(C)noc2C)cc1	-1	-7	-1	45*	-4	pPAFAH FP conf=8
COc1cccc(NC(=O)Nc2cc(C(=O)NC(C)C)ccc2N2CC3CC(C2)c2cccc(=O)n2C3)c1 (stereo not drawn)	-6	2	0	74*	-3	pPAFAH FP conf=76*
Oc1ccccc1-c1nc(/C=C/c2ccccc2)nn1-c1ccccc1	-5	-22	-6	-1	-17
CC(C)CCCCCCCCc1cccc(O)c1C(=O)O	1	/	-3	/	-70
CC1CCCC(NC(=O)COC(=O)CCC2CCCC2)C1C (stereo not drawn)	-3	-6	3	28*	3
C[C@H](CO)N1C[C@H](C)[C@@H](CN(C)S(C)(=O)=O)Oc2c(NC(=O)Nc3ccc(C(F)(F)F)cc3)cccc2C1=O	-7	-13	-10	9	-10
CC(C)Cn1c(-c2cc([N+](=O)[O-])ccc2Cl)nc2c1c(=O)[nH]c(=O)n2Cc1ccccc1	-15	-7	-2	25*	-7
CC(=O)Oc1ccc2c(c1)Oc1cc(OC(C)=O)ccc1C21OC(=O)c2ccccc21	/	124*	/	99*	/	pPAFAH FP conf=90*
C=C(O[C@H]1[C@H](O)CC=C(C(=O)O)[C@@H]1O)C(=O)O	/	/	-4	/	3
NCCCCNCCCN	11	4	-2	62*	6	pPAFAH FP conf=0
COC(=O)C12C=C3CC(c4ccc(OC)cc4)=C3C(=O)N1Cc1[nH]c3ccccc3c1C2 (stereo not drawn)	/	/	-3	/	2
Cc1cccc(NCC(=O)N/N=C\c2ccccn2)c1	-1	-3	-6	5	1
C[C@H]1CCCN1c1ccc2c(c1)O[C@@H]1CCN(C1)S2(=O)=O	/	/	5	/	0
CS(=O)(=O)c1ccc(C(=O)OCC(=O)NCc2cccs2)cc1[N+](=O)[O-]	-4	-7	0	36*	5	pPAFAH FP conf=7
CC(/C=N/NC(=O)Cc1cc(=O)[nH][nH]1)=C\c1ccccc1	-4	1	0	54*	11	pPAFAH FP conf=3
CCOC(=O)c1c(C)[nH]c(C=Nc2ccc(OC)cc2)c1O	6	4	-1	2	8
CN(CC(=O)Nc1ccccc1Cl)C(=O)COC(=O)c1ccc(=O)n(Cc2ccccc2)n1	-3	0	4	8	1
